Consider three molecules from ChEMBL document CHEMBL4376883, “Discovery and Optimization of Small Molecules Targeting the Protein-Protein Interaction of Heat Shock Protein 90 (Hsp90) and Cell Division Cycle 37 as Orally Active Inhibitors for the Treatment of Colorectal Cancer” (J Med Chem, 2020).

Calls of active or inactive are those of the source. No cut-off for these calls is given here.

For experiment [1], the system named is Heat shock protein HSP 90-alpha (Homo sapiens), P07900 [E47A]. Put plainly: Binding affinity to recombinant […] HSP90 E47A mutant N-terminal domain (9 to 236 residues) (unknown origin) expressed in Escherichia coli BL21 (DE3) at 200 uM by NMR spectra analysis.
The test system of experiment [2] is Heat shock protein HSP 90-alpha (Homo sapiens), P07900 [R46A]. Put plainly: Binding affinity to recombinant […] HSP90 R46A mutant N-terminal domain (9 to 236 residues) (unknown origin) expressed in Escherichia coli BL21 (DE3) at 200 uM by NMR spectra analysis.
The test system of experiment [3] is Heat shock protein HSP 90-alpha (Homo sapiens), P07900 [Q133A]. Put plainly: Binding affinity to recombinant […] HSP90 Q133A mutant N-terminal domain (9 to 236 residues) (unknown origin) expressed in Escherichia coli BL21 (DE3) at 200 uM by NMR spectra analysis.
Experiment [4] has as its target T1, Heat shock protein HSP 90-beta/Hsp90 co-chaperone Cdc37 (Homo sapiens) (UniProt P08238+Q16543). Put plainly: Inhibition of His-tagged HSP90/GST-tagged Cdc37 (unknown origin) protein-protein interaction at 100 uM measured after 1 hr by HTRF assay relative to control. The class given is protein-complex assay. The procedure, abridged: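 His-Hsp90 and GST-Cdc37 were premixed at a final 80 nM in PBS with 200 mM KF, pH 7.4. Compound was added and the mix incubated 1 h at 37 °C, then read by HTRF. Inhibition rate was taken at 100 μM compound.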

The target of experiment [5] is T1, Heat shock protein HSP 90-beta/Hsp90 co-chaperone Cdc37 (Homo sapiens). Put plainly: Inhibition of HSP90-CDC37 protein-protein interaction in human HCT116 cells assessed as reduction in CDK4 expression up to 10 uM measured after 12 hrs by coimmunoprecipitation-based Western blot assay. The class given is cell-based. A digest of the protocol:
(§1)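 HCT116 cells grown to ~90% confluence in 10 cm dishes, exposed to compound or DMSO for 12 h, then washed with ice-cold PBS and lysed in RIPA buffer (50 mM Tris, 150 mM NaCl, 1% NP-40, protease inhibitors, pH 7.4) for 1 h on ice. Hsp90 was immunoprecipitated with protein A/G magnetic beads over 3 h. Western blots probed Hsp90, Cdc37 and CDK4.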

The target in experiment [6] is T2, Heat shock protein HSP90 (Homo sapiens, UniProt P07900+P08238). Briefly: Binding affinity to HSP90 in human HCT116 cells assessed as change in melting temperature measured after 12 hrs by CETSA. The experiment is classed as cell-based. The procedure, abridged: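 HCT116 cells near 90% confluence were treated 12 h with 20 µM compound or DMSO, then washed and resuspended in PBS. Aliquots heated 3 min at 37–75 °C, freeze-thawed three times in liquid nitrogen and centrifuged. Hsp90 detected by Western blot with β-actin reference; Tm taken from band grey levels. Three independent experiments.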

In experiment [7] the test system is Mus musculus. Briefly: In vivo inhibition of HSP90-CDC37 protein-protein interaction in human HCT116 cells xenografted BALB/c mouse assessed as reduction in CDK4 level at 40 to 80 mg/kg, po administered once daily for 21 days measured post-last dose by immunohistochemical analysis. The experiment is classed as functional, organism-based. The procedure, abridged: (§2)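 Tumours from the 21-day daily oral xenograft study (40 or 80 mg/kg) were formalin-fixed and cut into 4 µm paraffin sections. Peroxidase quenched with 3% H₂O₂; antigen retrieval by boiling in 10 mM citrate, pH 6.0. Blocked with 3% BSA; anti-CDK4 at 4 °C overnight; secondary 20 min at 37 °C. DAB detection, haematoxylin counterstain, viewed at 200×.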

Experiment [8] deals with HCT-116. Put plainly: Antitumor activity against human HCT116 cells xenografted in BALB/c mouse assessed as reduction in tumor cells at 40 to 80 mg/kg, po administered once daily for 21 days measured post-last dose by H and E staining-based imaging analysis. The class given is functional, organism-based. The procedure, abridged:
(§3)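 1×10^7 HCT116 cells mixed 3:1 with Matrigel were injected into the flanks of 6-week-old BALB/c nude mice, which were randomised into groups. Dosing started at mean tumour volume 125 mm³: daily oral gavage for 21 days in 0.9% saline with 5% DMSO at 40 or 80 mg/kg. Tumour volume measured daily by calipers (length×width²/2); n = 6. Tumours fixed in 4% formaldehyde, paraffin-embedded, 4 µm H&E sections.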

In experiment [9] the test system is HCT-116. Briefly: Antitumor activity against human HCT116 cells xenografted in po dosed BALB/c mouse assessed as tumor growth inhibition administered once daily for 21 days. The experiment is classed as functional, organism-based. A digest of the protocol: as §3
Experiment [10] deals with T2, Heat shock protein HSP90. Briefly: Binding affinity to recombinant […] HSP90 N-terminal domain (9 to 236 residues) (unknown origin) expressed in Escherichia coli BL21 (DE3) at 100 uM by STD NMR spectra analysis. The procedure, abridged: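 STD NMR: 100 µM compound with 5 µM Hsp90 in 20 mM sodium phosphate, 150 mM NaCl, 5% DMSO, pH 7.4. Three independent experiments.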

Experiment [11] has as its target T2, Heat shock protein HSP90. Put plainly: Binding affinity to recombinant […] HSP90 N-terminal domain (9 to 236 residues) (unknown origin) expressed in Escherichia coli BL21 (DE3) at 200 uM by NMR spectra analysis.
The target of experiment [12] is T1, Heat shock protein HSP 90-beta/Hsp90 co-chaperone Cdc37 (Homo sapiens). Put plainly: Inhibition of HSP90-CDC37 protein-protein interaction in human HCT116 cells measured after 12 hrs by coimmunoprecipitation-based Western blot assay. The class given is cell-based. The procedure, abridged:
as §1

Experiment [13] addresses T2, Heat shock protein HSP90. Put plainly: Binding affinity to recombinant […] HSP90 N-terminal domain (9 to 236 residues) (unknown origin) expressed in Escherichia coli BL21 (DE3) assessed as change in melting temperature by SYPRO dye based thermal shift assay. A digest of the protocol: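 Hsp90 N-terminal domain (10 µM) mixed with compound at 200, 100, 50 or 10 µM in 1× PBS, pH 8.0, with 6× SYPRO Orange. Heated from room temperature to 99 °C at 1 °C/min; fluorescence read at 492 nm excitation and 610 nm emission.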

In experiment [14] the test system is Mus musculus. Briefly: In vivo inhibition of HSP90-CDC37 protein-protein interaction in human HCT116 cells xenografted BALB/c mouse assessed as reduction in CDK4 level at 40 mg/kg, po administered once daily for 21 days measured post-last dose by immunohistochemical analysis. The experiment is classed as functional, organism-based. A digest of the protocol: as §2

Experiment [15] deals with Mus musculus. Briefly: In vivo inhibition of HSP90-CDC37 protein-protein interaction in human HCT116 cells xenografted BALB/c mouse assessed as reduction in CDK4 level at 80 mg/kg, po administered once daily for 21 days measured post-last dose by immunohistochemical analysis. The experiment is classed as functional, organism-based. A digest of the protocol: as §2
Experiment [16] relates to HCT-116. Put plainly: Antitumor activity against human HCT116 cells xenografted in BALB/c mouse assessed as reduction in tumor cells at 40 mg/kg, po administered once daily for 21 days measured post-last dose by H and E staining-based imaging analysis. The class given is functional, organism-based. A digest of the protocol:
as §3

In experiment [17] the test system is HCT-116. Put plainly: Antitumor activity against human HCT116 cells xenografted in BALB/c mouse assessed as tumor growth inhibition at 40 mg/kg, po administered once daily for 21 days. The experiment is classed as functional, organism-based. A digest of the protocol:
as §3

Experiment [18] deals with T2, Heat shock protein HSP90. Briefly: Binding affinity to recombinant full-length 15N-labelled HSP90 N-terminal domain (9 to 236 residues) (unknown origin) expressed in Escherichia coli BL21 (DE3) at 250 to 500 uM by 15N 1H HSQC spectra analysis.
The test system of experiment [19] is HCT-116. Put plainly: Antitumor activity against human HCT116 cells xenografted in BALB/c mouse assessed as reduction in tumor cells at 80 mg/kg, po administered once daily for 21 days measured post-last dose by H and E staining-based imaging analysis. The experiment is classed as functional, organism-based. A digest of the protocol:
as §3

Experiment [20] addresses Heat shock protein HSP 90-alpha (Homo sapiens, UniProt P07900). Put plainly: Binding affinity to recombinant human full-length HSP90alpha by surface plasmon resonance analysis.

With `Cc1cc(C)c(S(=O)(=O)N(CC(=O)O)c2ccc(Nc3ccnc(N4CCNCC4)n3)cc2)c(C)c1`, the result in experiment [1] was inactive. Moreover, the result in experiment [2], in [3], in experiment [8], in experiment [10] and in experiment [11] was Active. The inhibition is 97.4% in [4] and “Dose-dependent effect” in [12]. In addition, the inhibition entry in experiment [5] and in [7] was “Active” each time. Besides, the ΔTm in [6] came out at 6.39 °C; in experiment [13], 4.75 °C. For the same molecule, the TGI entry in experiment [9] was “Dose-dependent effect”.

Consider `Cc1cc(C)c(S(=O)(=O)N(CC(=O)O)c2ccc(Nc3ccnc(N4CCCC4)n3)cc2)c(C)c1`, for which the inhibition entry in experiment [14] is “inactive”. The molecule further showed an inhibition in experiment [4] of 72.6%. The inhibition result in experiment [15] is “Active”. Besides, in experiment [16], the result was inactive. Besides, in experiment [17], the TGI result is “inactive”. Further, the outcome in experiment [18], in experiment [10], in experiment [11] and in experiment [19] was Active. For the same molecule, the ΔTm in experiment [13] stood at 2.13 °C.

`Cc1cc(C)n(-c2nc(NN)nc(Nc3ccc(Cl)c(C(F)(F)F)c3)n2)n1`: in experiment [20], the Kd was found to be 4.98 µM.
